These results are taken from ChEMBL document CHEMBL1136932, “Discovery, SAR, and pharmacokinetics of a novel 3-hydroxyquinolin-2(1H)-one series of potent D-amino acid oxidase (DAAO) inhibitors” (J Med Chem, 2009).

The source made the active and inactive calls. The rule behind the calls is not given here.

Series [1] in a line: Ratio of drug level in brain to plasma in Sprague-Dawley CD rat at 56 mg/kg, sc after 4 hrs. The series is classed as ADME, organism-based. On the set-up: dose 56 mg/kg, route subcutaneous. To be noted: read-out: BPR.
Series [2] in a line: Oral bioavailability in Sprague-Dawley CD rat at 3 mg/kg. The series is classed as ADME, organism-based. To be noted: in vivo.
A short description of series [3]: Fraction unbound in Sprague-Dawley CD rat brain at 56 mg/kg, sc after 4 hrs. Format: ADME, organism-based. On the set-up: dose 56 mg/kg, route subcutaneous.
A short description of series [4]: Dissociation constant, pKa of the compound. Format: physicochemical.
Series [5] can be described thus: Cmax in Sprague-Dawley CD rat at 3 mg/kg, po. The series is classed as ADME, organism-based. On the set-up: dose 3 mg/kg, route oral. The note with it: in vivo.
The test system of series [6] is Brain. Nature of the series: Free drug level in 129/SVEV mouse brain at 10 mg/kg, sc after 4 hrs. The note with it: in vivo.
The subject of series [7] is Brain. Nature of the series: Free drug level in Sprague-Dawley CD rat brain at 56 mg/kg, sc after 4 hrs. The series is classed as ADME, organism-based. On the set-up: dose 56 mg/kg, route subcutaneous. The note with it: in vivo.
Series [8] in a line: Ratio of drug level in brain to plasma in 129/SVEV mouse at 10 mg/kg, sc after 4 hrs. The note with it: read-out: BPR.
A short description of series [9]: Clearance in Sprague-Dawley CD rat plasma at 3 mg/kg, po and 1 mg/kg, iv. The series is classed as ADME, organism-based.
A short description of series [10]: Displacement of [3H]glycine from NMDA receptor at 10 uM.
The test system of another series is Rattus norvegicus. The series is described as follows: Volume of distribution in Sprague-Dawley CD rat at 3 mg/kg, po and 1 mg/kg, iv. The series is classed as ADME, organism-based. The note with it: in vivo.
In a further series the target is T1, D-aspartate oxidase (Homo sapiens, UniProt Q99489).
T1 sequence (Q99489 whole entry): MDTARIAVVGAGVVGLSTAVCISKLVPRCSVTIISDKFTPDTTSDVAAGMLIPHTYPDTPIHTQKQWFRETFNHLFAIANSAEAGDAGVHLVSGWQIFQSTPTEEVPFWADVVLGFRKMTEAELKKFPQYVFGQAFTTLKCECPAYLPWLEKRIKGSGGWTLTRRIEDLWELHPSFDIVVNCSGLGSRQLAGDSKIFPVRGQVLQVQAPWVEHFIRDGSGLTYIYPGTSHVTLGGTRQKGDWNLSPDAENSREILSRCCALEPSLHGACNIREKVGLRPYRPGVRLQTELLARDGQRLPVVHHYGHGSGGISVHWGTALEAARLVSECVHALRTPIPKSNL
Nature of the series: Inhibition of human recombinant DDO expressed in sf9 insect cells assessed as degradation of D-aspartic acid by fluorescence assay.

Series [11] can be described thus: Half life in Sprague-Dawley CD rat at 3 mg/kg, po and 1 mg/kg, iv. The series is classed as ADME, organism-based. To be noted: in vivo.
The test system of the next series is Mus musculus. The series is described as follows: Elevation of D-serine level in 129/SVEV mouse cerebellum at 10 mg/kg, sc after 4 hrs by LC/MS-MS analysis. Format: functional, organism-based. On the set-up: dose 10 mg/kg. A digest of the protocol:
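Male rats (1-2 mL/kg) or male mice (10 mL/kg) received compound or vehicle sc in 5% DMSO/5% Cremophor EL/90% saline. At 4 h, cerebella were taken under CO2 anesthesia, homogenized in 3 volumes PBS and extracted with 16 volumes acetonitrile, and the supernatant was dried.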

In the next series the target is D-amino-acid oxidase (Rattus norvegicus, UniProt O35078). The series is described as follows: Inhibition of rat recombinant DAAO expressed in sf9 insect cells assessed as degradation of D-serine by fluorescence assay.
D-amino-acid oxidase, sequence (O35078 whole entry): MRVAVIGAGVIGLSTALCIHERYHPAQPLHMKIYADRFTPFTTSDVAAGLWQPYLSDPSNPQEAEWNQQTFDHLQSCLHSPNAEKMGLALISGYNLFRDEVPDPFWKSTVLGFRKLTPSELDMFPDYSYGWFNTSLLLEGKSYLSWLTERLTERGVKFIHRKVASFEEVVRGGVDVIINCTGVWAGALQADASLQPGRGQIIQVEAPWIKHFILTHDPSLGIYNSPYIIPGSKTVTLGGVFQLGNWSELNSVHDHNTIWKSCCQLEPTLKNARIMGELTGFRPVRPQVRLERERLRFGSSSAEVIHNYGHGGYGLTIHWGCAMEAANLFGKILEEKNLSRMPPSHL

In general, bioavailability refers to the share of a dose that reaches the circulation, judged against a reference dose that is usually intravenous. A low value points to poor availability. In general, fraction unbound refers to free concentration divided by total concentration. A word on the pKa: it is the pH at which an ionisable group is half protonated. The Cmax is the maximum level reached in the sampled fluid or tissue. One may read the inhibition as the drop in the measured response relative to a control, in per cent. Consider `O=c1[nH]c2ccccc2cc1O`, for which the results for the Kp at 4 h in series [1] and in [8] were 0.7 and 2, respectively. This compound yielded a bioavailability in series [2] of 0.9%. This compound returned a fraction unbound at 4 h in [3] of 0.22. Moreover, the pKa in series [4] was 8.7. Also, the Cmax in series [5] was 5.5 ng/mL. The Drug uptake in the series with Brain [6] came out at 15 nM; in the series with Brain [7], 670 nM. In series [9], this compound gave a clearance of 46 mL/min/kg. The compound further registered an inhibition in series [10] of 29%. For the same compound, in the series with Rattus norvegicus, the Vd turned out to be 10.8 L/kg.
As a reminder, the IC50 is the concentration at which inhibition is half-maximal. As for `O=c1[nH]c2c(Cl)cccc2cc1O`, the 50% inhibitory concentration (IC50) on D-aspartate oxidase was > 43.4 µM.
As for `Cc1ccc2cc(O)c(=O)[nH]c2c1`, the IC50 at D-aspartate oxidase was 21.5 µM.
`Oc1noc2cc(Cl)ccc12` registered a pKa in series [4] of 4.
As for `Cc1cccc2cc(O)c(=O)[nH]c12`, on D-aspartate oxidase, the IC50 was determined as 31.6 µM.
For the compound `O=c1[nH]c2ncccc2cc1O`, the IC50 on D-aspartate oxidase was > 7.64 µM. In [10], the inhibition was < 50%.
As for `CCc1cccc2cc(O)c(=O)[nH]c12`, at D-aspartate oxidase, the 50% inhibitory concentration (IC50) is > 50 µM.
What is called half-life is how long it takes for the measured level to halve. On to `O=c1[nH]c2ccc(F)cc2cc1O`, for which the bioavailability in [2] is 44%. In [5], this compound came in with a Cmax of 216 ng/mL. The clearance in series [9] is 72 mL/min/kg. Moreover, the inhibition in series [10] is < 50%. Further, in the series on Rattus norvegicus, the Vd was determined as 2.3 L/kg. This compound showed a half-life in series [11] of 0.9 h.
For `O=c1[nH]c2ncc(F)c(Cl)c2cc1O`, in the series on Mus musculus, the outcome was Active. In the series with Brain [6], this compound showed a Drug uptake of 12 nM. For the same compound, the Kp at 4 h in [8] worked out at 0.1.
Take `O=c1[nH]c2cc(F)ccc2cc1O`: in series [2], the bioavailability is 38%. In addition, the half-inhibitory concentration (IC50) on D-aspartate oxidase came to 22.4 µM. In series [5], this compound registered a maximum concentration (Cmax) of 754 ng/mL. Moreover, the clearance in series [9] was found to be 15 mL/min/kg. Besides, the inhibition in series [10] is < 50%. In the series with Rattus norvegicus, the Vd amounted to 1.2 L/kg. For the same compound, the half-life in series [11] was 5.4 h.
In the case of `Cc1cccc2[nH]c(=O)c(O)cc12`, the inhibition in series [10] is < 50%.
Take `O=c1[nH]c2cnccc2cc1O`: the IC50 at D-aspartate oxidase is > 50 µM.
Regarding `O=c1[nH]c2cccc(F)c2cc1O`, at D-aspartate oxidase, the IC50 is 64 µM. Besides, in series [10], the inhibition is < 50%.
`O=c1[nH]c2cccc(Cl)c2cc1O`: the concentration for half-maximal inhibition (IC50) at D-amino-acid oxidase turned out to be 0.04 µM; at D-aspartate oxidase, 206 µM. The inhibition in series [10] is < 50%.
Regarding `O=c1[nH]c2cccnc2cc1O`, the half-maximal inhibitory concentration (IC50) on D-aspartate oxidase was > 50 µM.
Consider `O=C(O)c1cc2occc2[nH]1`, for which the figures for the concentration for half-maximal inhibition (IC50) at D-amino-acid oxidase and at D-aspartate oxidase were 0.424 µM and > 19.5 µM, respectively. The compound further showed a pKa in series [4] of 4. For the same compound, in series [8], the Kp at 4 h was 0.8.
For the compound `O=c1[nH]c2c(F)cccc2cc1O`, the inhibition in series [10] is < 50%.
Regarding `Cc1c(O)c(=O)[nH]c2ccccc12`, the IC50 on D-aspartate oxidase is 32.3 µM.
As for `O=c1[nH]c2nccnc2cc1O`, on D-aspartate oxidase, the IC50 is > 50 µM.
For `O=c1[nH]c2ccc(Cl)cc2cc1O`, on D-aspartate oxidase, the concentration for half-maximal inhibition (IC50) was > 50 µM.
As to `O=c1[nH]c2ccncc2cc1O`, the IC50 at D-aspartate oxidase was > 36 µM.
As to `CCc1cccc2[nH]c(=O)c(O)cc12`, the inhibition in [10] is < 50%.
`Cc1cc(C(=O)O)n[nH]1`: the pKa in series [4] is 4.
